Measured values reported in ChEMBL document CHEMBL1123333, “Synthesis and antiviral activity of certain nucleoside 5'-phosphonoformate derivatives” (1986).
pEC50: −log10 of the molar value.

Legend:
Vero [1] = assay: Maximum tolerated concentration (MTC), the lowest concentration that produced microscopically evident toxicity to confluent vero cells; format: functional, Chlorocebus sabaeus
Method in brief: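 Uninfected confluent Vero monolayers in DMEM with 10% newborn bovine serum, single well per concentration, exposed to compound at final 5.0–5000 μM (0.5-log steps) for 72 h at 37 °C, 5% CO2. Cytotoxicity was any microscopic change in morphology or monolayer density from lysis, rounding or detachment. MTC = lowest concentration showing such change.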

Vero [2] = assay: Virus rating against Herpes simplex virus type 1 of strain KOS; format: functional, Chlorocebus sabaeus
Method in brief: (§1)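 Virus-infected confluent Vero cells treated with compound in seven 0.5-log steps (final 5.0–5000 μM) after 30-min adsorption at 37 °C, duplicate wells per concentration. CPE scored microscopically 0 (normal) to 4 (complete destruction) after 72 h at 37 °C, 5% CO2.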

Vero [3] = assay: Compound was tested for antiviral activity against Herpes simplex virus type 2 of strain 333; format: functional; conditions: Chlorocebus sabaeus, read-out: ED50 (the source's name)
Vero [4] = assay: Virus rating against Herpes simplex virus type 2 of strain MS; format: functional, Chlorocebus sabaeus; method in brief: as §1
Vero [5] = assay: Virus rating against vaccinia; format: functional, Chlorocebus sabaeus; method in brief: as §1
Vero [6] = assay: Compound was tested for antiviral activity against Herpes simplex virus type 2 (MS); format: functional; conditions: Chlorocebus sabaeus, read-out: ED50 (the source's name)
Vero [7] = assay: Compound was tested for antiviral activity against vaccinia; format: functional; conditions: Chlorocebus sabaeus, read-out: ED50 (the source's name)
Vero [8] = assay: Virus rating against para 3; format: functional, Chlorocebus sabaeus; method in brief: as §1
Vero [9] = assay: Virus rating against measles virus; format: functional, Chlorocebus sabaeus; method in brief: as §1
Vero [10] = assay: Compound was tested for antiviral activity against Herpes simplex virus type 1(KOS); format: functional; conditions: Chlorocebus sabaeus, read-out: ED50 (the source's name)
Vero [11] = assay: Virus rating against Herpes simplex virus type 2 of strain 333; format: functional, Chlorocebus sabaeus; method in brief: as §1
Vero [12] = assay: Virus rating against Herpes simplex virus type 1 of strainHF; format: functional, Chlorocebus sabaeus; method in brief: as §1
Vero [13] = assay: Compound was tested for antiviral activity against measles virus; format: functional; conditions: Chlorocebus sabaeus, read-out: ED50 (the source's name)
Vero [14] = assay: Compound was tested for antiviral activity against Herpes simplex virus type 1 (HF); format: functional; conditions: Chlorocebus sabaeus, read-out: ED50 (the source's name)
Vero [15] = assay: Compound was tested for antiviral activity against para 3; format: functional; conditions: Chlorocebus sabaeus, read-out: ED50 (the source's name)
Vero [16] = assay: Virus rating against Herpes simplex virus type 1 of strain HF; format: functional, Chlorocebus sabaeus; method in brief: as §1

Structure (SMILES)	MTC (Vero [1]) [µM]	VR (Vero [2])	pEC50 (Vero [3])	VR (Vero [4])	VR (Vero [5])	pEC50 (Vero [6])	pEC50 (Vero [7])	VR (Vero [8])	VR (Vero [9])	pEC50 (Vero [10])	VR (Vero [11])	VR (Vero [12])	pEC50 (Vero [13])	pEC50 (Vero [14])	pEC50 (Vero [15])	VR (Vero [16])
Nc1nc(O)c2ncn([C@H]3C[C@H](O)[C@@H](COP(=O)(O)C(=O)O)O3)c2n1	5000	0.1	3.64	1.18	0	3.46	< 2.30	0.25	0.1	< 2.30	1.26	0.22	< 2.30	< 2.30		
Nc1ncnc2c1ncn2[C@H]1C[C@H](O)[C@@H](COP(=O)(O)C(=O)O)O1	>5000	0.65	4.27	1.85	0	4.40	< 2.30		0.7	2.74	1.77	1.08	3.05	3.14		
Nc1ncnc2c1ncn2C1O[C@H](COP(=O)(O)C(=O)O)[C@@H](O)[C@H]1O (stereo partly specified)	>5000	0	2.80	1.15	0.65	3.44	3.13	0	0.38	< 2.30	0.7	0.18	2.52	< 2.30	< 2.30	
CCOC(=O)P(=O)(O)OC[C@H]1OC(n2cnc3c(N)ncnc32)[C@H](O)[C@@H]1O (stereo partly specified)	>5000	0	3.00	1.12	0.23	3.09	< 2.30	0		< 2.30	0.72	0.3	< 2.30	< 2.30	< 2.30	
NC(=O)P(=O)(O)OC[C@H]1OC(n2cnc3c(N)ncnc32)[C@H](O)[C@@H]1O (stereo partly specified)	>5000	0	3.36	1	0	3.08	< 2.30	0.1	0.45	< 2.30	1.24	0.28	2.55	< 2.30	< 2.30	
NC(=O)P(=O)(O)OC[C@H]1OC(n2cnc3c(O)nc(N)nc32)[C@H](O)[C@@H]1O (stereo partly specified)	>5000	0	3.52	0.91	0	3.01	< 2.30	0.1	0.7	< 2.30	1.16	0	3.05	< 2.30	< 2.30	
CCOC(=O)P(=O)(O)OC[C@H]1OC(n2cnc3c(O)nc(N)nc32)[C@H](O)[C@@H]1O (stereo partly specified)	>5000	0	3.22	0.9	0	3.09	< 2.30	0.1	0.68	< 2.30	1.02		3.30	< 2.30	< 2.30	0.22
Nc1nc(O)c2ncn(C3O[C@H](COP(=O)(O)C(=O)O)[C@@H](O)[C@H]3O)c2n1 (stereo partly specified)	>5000	0	< 2.30	0.18	0	< 2.30	< 2.30	0.1	0.62	< 2.30	0.22	0.2	3.48	< 2.30	< 2.30	
O=C([O-])P(=O)([O-])[O-].[Na+].[Na+].[Na+] [FOSCARNET SODIUM]	>5000	1.37	4.70	1.74	0.1	4.05	< 2.30	0.4	0	3.77	2.08	1.3	< 2.30	3.64	2.30	
